Results reported in publication PMC6172054 (Cancer Science, 2018).
Read-outs that look alike come from different tables or passages of the source.

What was measured:
[1] = Plasma pharmacokinetics of carfilzomib after 30-minute intravenous infusion; type: in vivo, human; conditions: for AUClast / T1/2 (terminal elimination half-life): mean ± SD, SD; for Tmax: median (minimum-maximum)
Method in brief: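 Relapsed/refractory myeloma patients got a 30-min IV infusion of test compound with dexamethasone 40 mg. Plasma was sampled on Days 1 (20 mg/m2) and 15 (70 mg/m2) of Cycle 1: pre-infusion, 5 and 15 min after start, just before end, then 5, 15, 30 min and 1, 2, 4 h post-infusion. Per-patient parameters were summarised as mean ± SD, Tmax as median (min–max).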

multiple myeloma [2] = conditions: twice weekly carfilzomib monotherapy 20/45 or 20/56 mg/m^2; cited from earlier work
multiple myeloma [3] = conditions: twice weekly carfilzomib monotherapy 20/27 mg/m^2; cited from earlier work
[4] = Day 1 of Cycle 1, carfilzomib 20 mg/m^2 iv, N = 6
[5] = Day 15 of Cycle 1, carfilzomib 70 mg/m^2 iv, N = 5

**Q.** For `CC(C)C[C@H](NC(=O)[C@H](CCc1ccccc1)NC(=O)CN1CCOCC1)C(=O)N[C@@H](Cc1ccccc1)C(=O)N[C@@H](CC(C)C)C(=O)[C@@]1(C)CO1` [carfilzomib], which AUClast [1, 4] is on record?
**A.** 355 ± 120 ng·h/mL

**Q.** What about the “T1/2 (terminal elimination half-life)” value [1, 4] of the same compound?
**A.** 41 ± 15.1 min

**Q.** And the Tmax [1, 4]?
**A.** 0.575 (0.250‐0.617) h

**Q.** And the AUClast [1, 5]?
**A.** 1250 ± 285 ng·h/mL

**Q.** And the “T1/2 (terminal elimination half-life)” value [1, 5]?
**A.** 54 ± 4.44 min

**Q.** What about the Tmax [1, 5] of the same compound?
**A.** 0.467 (0.250‐0.617) h

**Q.** And the ORR (multiple myeloma [2])?
**A.** 57.1%

**Q.** What about the ORR (multiple myeloma [3]) of the same compound?
**A.** 22.5%
